Measured values taken from paper PMC5458759 (Genes & Development, 2017).

Legend:
[1] = target: ERL1^LRR–TMM^LRR complex (Arabidopsis thaliana) (UniProt C0LGW6); test: ITC
ER^LRR [2] = test: Pull-down assay with 6xHis-tagged ER^LRR; format: binding, Arabidopsis; settings: Ni resin, SDS-PAGE, Coomassie blue; without TMM^LRR
In short: (§1)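 Purified C-terminal 6xHis-tagged receptor LRR, from High Five cells, was mixed with excess EPF-family peptide and Ni resin for 30 min on ice. The resin was washed four times in 25 mM Tris pH 8.0, 250 mM NaCl, 15 mM imidazole, then heated 5 min at 100°C in SDS loading buffer. Bound protein was detected by SDS-PAGE with Coomassie staining.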

ERL1^LRR [3] = test: Pull-down assay with 6xHis-tagged ERL1^LRR; format: binding, Arabidopsis; settings: Ni resin, SDS-PAGE, Coomassie blue; without TMM^LRR
In short: as §1

ERL2^LRR = test: Pull-down assay with 6xHis-tagged ERL2^LRR; format: binding, Arabidopsis; settings: Ni resin, SDS-PAGE, Coomassie blue; without TMM^LRR
In short: as §1

ER^LRR [4] = test: Gel filtration assay with ER^LRR; format: binding, Arabidopsis; settings: 10 mM Bis-Tris pH 6.0, 100 mM NaCl; incubated 30 min at 4°C
In short: (§2)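 LRR ectodomains were expressed in High Five insect cells by baculovirus at 22°C; for complexes, the ERf and TMM viruses were added together. Protein was purified from the supernatant by Ni-NTA and then size exclusion. Receptor and EPF-family peptide were mixed, held 30 min at 4°C, then run on Superdex 200 in 10 mM Bis-Tris pH 6.0, 100 mM NaCl. Fractions were analysed by SDS-PAGE with Coomassie staining.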

ERL1^LRR [5] = test: Gel filtration assay with ERL1^LRR; format: binding, Arabidopsis; settings: 10 mM Bis-Tris pH 6.0, 100 mM NaCl; incubated 30 min at 4°C
In short: as §2

ER^LRR–TMM^LRR complex = test: Gel filtration assay with ER^LRR–TMM^LRR complex; format: binding, Arabidopsis; settings: 10 mM Bis-Tris pH 6.0, 100 mM NaCl; incubated 30 min at 4°C
In short: as §2

ERL1^LRR–TMM^LRR complex = test: Gel filtration assay with ERL1^LRR–TMM^LRR complex; format: binding, Arabidopsis; settings: 10 mM Bis-Tris pH 6.0, 100 mM NaCl; incubated 30 min at 4°C
In short: as §2

Substance | Kd [1] [nM] | interaction with ER^LRR in pull-down (ER^LRR [2]) | interaction with ERL1^LRR in pull-down (ERL1^LRR [3]) | interaction with ERL2^LRR in pull-down (ERL2^LRR) | interaction with ER^LRR alone in gel filtration (ER^LRR [4]) | interaction with ERL1^LRR alone in gel filtration (ERL1^LRR [5]) | interaction with ER^LRR–TMM^LRR in gel filtration (comigration) (ER^LRR–TMM^LRR complex) | interaction with ERL1^LRR–TMM^LRR in gel filtration (comigration) (ERL1^LRR–TMM^LRR complex)
EPFL4–EPF1, swapped EPFL4 mutant with the apical loop region of EPF1 (peptide) | 420 |  |  |  |  |  |  | 
EPFL6: EPF family growth regulatory peptide, residues 106–156 (LGSSPPRCSSKCGRCTPCKPVHVPVPPGTPVTAEYYPEAWRCKCGNKLYMP) |  | sufficient for interaction | sufficient for interaction | sufficient for interaction |  |  |  | 
EPF1: cysteine-rich EPF family peptide, residues 53–104, expressed in High Five insect cells (AGSRLPDCSHACGSCSPCRLVMVSFVCASVEEAETCPMAYKCMCNNKSYPVP) |  |  |  |  | no binding | no binding | strong interaction | strong interaction
EPF2: cysteine-rich EPF family peptide, residues 69–120, expressed in insect cells (TGSSLPDCSYACGACSPCKRVMISFECSVAESCSVIYRCTCRGRYYHVPSRA) |  | none of the three ERf proteins displayed interaction | none of the three ERf proteins displayed interaction | none of the three ERf proteins displayed interaction | no binding | no binding | strong interaction | strong interaction
